In ChEMBL document CHEMBL5375970, “Discovery of Potent and Selective WDR5 Proteolysis Targeting Chimeras as Potential Therapeutics for Pancreatic Cancer” (J Med Chem, 2023):
Activity calls are given as the source filed them. No cut-off for these calls is given here.

How the values were obtained:
Format in all cases: cell-based
[1] = biological target: T1, Protein cereblon/WD repeat-containing protein 5 (Homo sapiens) (UniProt P61964+Q96SW2); assay: PROTAC activity at CRBN/WDR5 in human MV4-11 cells assessed as degradation of WDR5 protein at 0.5 uM incubated for 18 hrs by Western blotting analysis
How it was run: (§1)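 MV4;11 cells (RPMI 1640, 10% FBS) and MIA PaCa-2 cells (DMEM, 10% FBS) treated with DMSO or compound for 18 h. Whole-cell lysates immunoblotted for WDR5, IKZF1 (MV4;11 only) and LIMD1 (MV4;11 only), with tubulin as loading control and fluorescent secondary antibodies. Representative of at least two independent experiments.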

[2] = biological target: T1, Protein cereblon/WD repeat-containing protein 5 (Homo sapiens); assay: PROTAC activity at CRBN/WDR5 in human MV4-11 cells assessed as degradation of WDR5 protein at 2 uM incubated for 18 hrs by Western blotting analysis; how it was run: as §1
[3] = biological target: T2, Cereblon/Ikaros (Homo sapiens) (UniProt Q96SW2+Q13422); assay: PROTAC activity at CRBN/IKZF1 in human MV4-11 cells assessed as degradation of IKZF1 protein at 0.5 uM incubated for 18 hrs by Western blotting analysis; how it was run: as §1
[4] = biological target: T2, Cereblon/Ikaros (Homo sapiens); assay: PROTAC activity at CRBN/IKZF1 in human MV4-11 cells assessed as degradation of IKZF1 protein at 2 uM incubated for 18 hrs by Western blotting analysis; how it was run: as §1
[5] = biological target: T3, Protein cereblon/LIM domain-containing protein 1 (Homo sapiens) (UniProt Q96SW2+Q9UGP4); assay: PROTAC activity at CRBN/LIMD1 in human MV4-11 cells assessed as degradation of IKZF1 protein at 0.5 uM incubated for 18 hrs by Western blotting analysis; how it was run: as §1
T3 sequence (Q96SW2 whole entry, looked up, the tested form may be a part): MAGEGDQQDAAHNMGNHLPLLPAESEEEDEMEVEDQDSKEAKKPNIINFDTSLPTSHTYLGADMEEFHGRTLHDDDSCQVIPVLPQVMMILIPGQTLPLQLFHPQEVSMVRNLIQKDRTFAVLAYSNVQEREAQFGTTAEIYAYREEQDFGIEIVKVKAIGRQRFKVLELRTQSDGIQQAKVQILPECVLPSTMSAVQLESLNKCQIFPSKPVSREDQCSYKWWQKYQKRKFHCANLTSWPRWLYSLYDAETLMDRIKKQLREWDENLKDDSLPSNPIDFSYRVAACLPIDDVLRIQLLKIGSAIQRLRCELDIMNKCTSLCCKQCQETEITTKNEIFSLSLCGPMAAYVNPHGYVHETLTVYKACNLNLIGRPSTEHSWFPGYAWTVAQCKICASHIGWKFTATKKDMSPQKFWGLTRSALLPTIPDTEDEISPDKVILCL
T3 sequence (Q9UGP4 whole entry, looked up, the tested form may be a part): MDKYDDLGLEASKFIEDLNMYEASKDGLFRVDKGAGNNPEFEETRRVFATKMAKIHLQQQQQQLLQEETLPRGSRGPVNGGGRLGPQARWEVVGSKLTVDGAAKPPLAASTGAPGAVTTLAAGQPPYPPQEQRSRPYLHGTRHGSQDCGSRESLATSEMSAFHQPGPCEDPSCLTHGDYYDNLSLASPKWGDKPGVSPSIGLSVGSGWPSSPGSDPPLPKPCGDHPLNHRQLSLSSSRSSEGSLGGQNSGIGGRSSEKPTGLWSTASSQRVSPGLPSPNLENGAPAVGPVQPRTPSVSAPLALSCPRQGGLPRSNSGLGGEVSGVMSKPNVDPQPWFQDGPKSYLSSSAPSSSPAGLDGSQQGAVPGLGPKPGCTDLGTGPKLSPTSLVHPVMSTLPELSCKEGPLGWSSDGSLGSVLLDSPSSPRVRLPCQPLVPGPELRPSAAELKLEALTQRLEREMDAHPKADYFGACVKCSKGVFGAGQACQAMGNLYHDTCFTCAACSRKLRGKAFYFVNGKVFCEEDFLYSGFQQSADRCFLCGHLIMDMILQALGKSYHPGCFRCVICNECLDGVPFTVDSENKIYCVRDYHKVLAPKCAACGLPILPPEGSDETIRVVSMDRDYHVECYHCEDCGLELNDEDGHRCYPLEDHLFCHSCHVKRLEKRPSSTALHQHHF

[6] = biological target: T3, Protein cereblon/LIM domain-containing protein 1 (Homo sapiens); assay: PROTAC activity at CRBN/LIMD1 in human MV4-11 cells assessed as degradation of IKZF1 protein at 2 uM incubated for 18 hrs by Western blotting analysis; how it was run: as §1
[7] = biological target: T1, Protein cereblon/WD repeat-containing protein 5 (Homo sapiens); assay: PROTAC activity at CRBN/WDR5 in human MIA PaCa-2 cells assessed as degradation of WDR5 protein at 0.01 to 5 uM incubated for 18 hrs by Western blotting analysis; details: dose 0.01-5 µM; how it was run: as §1
[8] = biological target: T1, Protein cereblon/WD repeat-containing protein 5 (Homo sapiens); assay: PROTAC activity at CRBN/WDR5 in human MV4-11 cells assessed as degradation of WDR5 protein at 0.01 to 5 uM incubated for 18 hrs by Western blotting analysis; details: dose 0.01-5 µM; how it was run: as §1
[9] = biological target: T2, Cereblon/Ikaros (Homo sapiens); assay: PROTAC activity at CRBN/IKZF1 in human MV4-11 cells assessed as degradation of IKZF1 protein at 0.01 to 5 uM incubated for 18 hrs by Western blotting analysis; details: dose 0.01-5 µM; how it was run: as §1
[10] = biological target: von Hippel-Lindau disease tumor suppressor/WD repeat-containing protein 5 (Homo sapiens, UniProt P61964+P40337); assay: PROTAC activity at human VHL/human WDR5 wild type expressed in HEK293T cells assessed as degradation of WDR5 protein incubated for 3 days by Western blotting analysis; details: time 3.0 day
How it was run: (§2)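 HEK293T cells were lentivirally transduced with doxycycline-inducible (1 μg/mL) 3×FLAG WDR5 wild type, K32R or K296R and selected with puromycin for 4 days. The stable lines were treated with a concentration series for 72 h. Lysates were run on 4–12% SDS-PAGE and immunoblotted for WDR5 with a vinculin loading control, with at least two independent experiments.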

[11] = system: von Hippel-Lindau disease tumor suppressor/WD repeat-containing protein 5 (Homo sapiens), P61964+P40337 [K32R]; assay: PROTAC activity at human VHL/human WDR5 K32R mutant expressed in HEK293T cells assessed as degradation of WDR5 protein at 0.25 to 5 uM incubated for 3 days by Western blotting analysis; details: dose 0.25-5 µM, time 3.0 day; how it was run: as §2
[12] = system: von Hippel-Lindau disease tumor suppressor/WD repeat-containing protein 5 (Homo sapiens), P61964+P40337 [K296R]; assay: PROTAC activity at human VHL/human WDR5 K296R mutant expressed in HEK293T cells assessed as degradation of WDR5 protein at 0.25 to 5 uM incubated for 3 days by Western blotting analysis; details: dose 0.25-5 µM, time 3.0 day; how it was run: as §2

Activity [1]	Activity [2]	Activity [3]	Activity [4]	Activity [5]	Activity [6]	Activity [7]	Activity [8]	Activity [9]	Compound	Activity [10]	Activity [11]	Activity [12]
Active	Active	inactive	inactive	inactive	inactive	–	–	–	CN1CCN(c2ccc(-c3cccc(CN4CCN(CCNC(=O)CCCCNC(=O)COc5cccc6c5C(=O)N(C5CCC(=O)NC5=O)C6=O)CC4)c3)cc2NC(=O)c2c[nH]c(=O)cc2C(F)(F)F)CC1 (stereo unspecified)	–	–	–
Active	Active	inactive	inactive	inactive	inactive	Active	Active	inactive	CN1CCN(c2ccc(-c3cccc(CN4CCN(CCNC(=O)CCCCCCCNC(=O)COc5cccc6c5C(=O)N(C5CCC(=O)NC5=O)C6=O)CC4)c3)cc2NC(=O)c2c[nH]c(=O)cc2C(F)(F)F)CC1 (stereo unspecified)	–	–	–
–	–	–	–	–	–	–	–	–	Cc1ncsc1-c1ccc([C@H](C)NC(=O)[C@@H]2C[C@@H](O)CN2C(=O)[C@@H](NC(=O)CNC(=O)c2ccc(F)c(-c3ccc(N4C[C@@H](C)N(C)[C@@H](C)C4)c(NC(=O)c4c[nH]c(=O)cc4C(F)(F)F)c3)c2)C(C)(C)C)cc1	Dose-Dependent Effect	Active	inactive
–	–	–	–	–	–	Active	Active	inactive	C[C@@H]1CN(c2ccc(-c3cc(C(=O)NCCCCCCCNC(=O)COc4cccc5c4C(=O)N(C4CCC(=O)NC4=O)C5=O)ccc3F)cc2NC(=O)c2c[nH]c(=O)cc2C(F)(F)F)C[C@H](C)N1C (stereo partly specified)	–	–	–
